Sampled rows, rich in hits. Any-hit rate of the full collection: about 2.8%.
PP1 counter – counter-screen for PP5 inhibitors: inhibitors of human PP1-alpha | P62136 | purified PP1alpha, OMFP fluorescence | inhibition, % at 6.7 µM | hit rate 0.9% among 320,000 | AID 2235;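 active means inhibition above the mean inhibition of all tested compounds plus 3 SD, computed separately for each screening campaign, cut at about 15% in these data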
T cruzi repl – blocks replication of Trypanosoma cruzi; T. cruzi beta-gal in NIH3T3, luminescence, 90 h; inhibition, % (test concentration not listed); hit rate 1.4% among 300,000; AID 1885;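 active means mean inhibition across valid replicates above about 55%, limit read from the data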;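 further: signal also drops with host cell toxicity which is not excluded here; 0% = plate median of DMSO wells and 100% = zero luminescence signal; higher percent means less beta-gal luminescence so fewer parasites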
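System: NIH/3T3 fibroblasts plus reporter T. cruzi. Medium: DMEM plus 2% FBS. Probe or stimulus: 5000 reporter trypomastigotes per well. Compound: single 50 nL compound addition per well in DMSO. Incubation: co-culture of at least 90 h after 3 h attachment. Detection: GalScreen β-gal luminescence, detergent lysis, 60 min. Evaluation: parasite load inhibition, %.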
AI-2 QS modul – modulators of Vibrio harveyi AI-2 quorum sensing system | AID 2094 | Vibrio harveyi JMH597 AI-2 luminescence/OD600 ratio, 9 h; stronger effect = lower value; strain lacks LuxN and CqsS sensors; 0 = neutral-control median | hit rate 0.4% among 300,000 | activity change, % at 7.5 µM; in the data active means activity change below about -75%, passing the limit was not always enough;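 further: luminescence divided by OD600 gain over 9 h not by final OD600 alone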
pCIP destab – lowers stability of the mouse p/CIP coactivator protein | Q05BA5 | F442A p/CIP-EGFP cells, EGFP fluorescence, 16 h | decrease of EGFP signal, % at 10 µM | hit rate 0.01% among 290,000;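 active means EGFP signal decrease of at least 30% at 10 µM or well 3 SD below plate mean, unless failing retest; inactive means the rest, including hits failing retest or dose response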
UBC13 inh – human UBC13 polyubiquitination inhibition | UBC13 polyubiquitin chain formation, TR-FRET | P61088 | inhibition, % at 20 µM | AID 485273 | hit rate 0.47% among 330,000; in the data active means inhibition above about 45%, passing the limit was not always enough
Target sequence (P61088 whole entry, looked up): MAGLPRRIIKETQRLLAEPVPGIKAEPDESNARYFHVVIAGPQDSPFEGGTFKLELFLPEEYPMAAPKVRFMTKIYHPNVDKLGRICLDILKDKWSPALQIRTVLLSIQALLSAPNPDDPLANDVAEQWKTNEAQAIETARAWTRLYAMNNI
Active calls of the source: *; nt = no result shown; ! = not confirmed by another sample.

SMILES	PP1 counter	T cruzi repl	AI-2 QS modul	pCIP destab	UBC13 inh
O=C(CSc1nnnn1-c1cccc(F)c1)NC1CC1	nt	nt	nt	nt	8
CCCCN(C(=O)c1ccc(NC(=O)C(C)C)cc1)c1ccccc1	1	2	15	-7	9
COc1cc(C2C(C(=O)c3ccco3)=C(O)C(=O)N2Cc2ccccc2)ccc1O (stereo unspecified)	1	-1	17	-2	-15
CCC(NC(=O)c1cccc(Cn2cc([N+](=O)[O-])cn2)c1)c1ccc(C(C)C)cc1 (stereo unspecified)	-2	48	19	-9	-1
COc1ccccc1NC(=O)CCC(=O)c1ccc(-c2ccccc2)cc1	1	-8	14	-18	6
C/C(=N\Nc1nc(N2CCCCC2)nc(N2CCOCC2)n1)c1ccccc1O	1	55*	32	-1	4
CCOc1ccc(S(=O)(=O)N2CCC(C(=O)N3CCN(Cc4ccccc4)CC3)CC2)cc1	-1	-5	25	0	-2
COc1ccc(CN2CCNC(=O)C2CC(=O)NC2Cc3ccccc3C2)c(OC)c1 (stereo unspecified)	-4	7	25	18	-10
O=C(C#Cc1ccccc1)c1ccco1	-1	-19	-94*	-42	-4
COc1ccc(CNc2ccc(Cl)cc2)cc1Cn1ccnc1	5	59*	3	-12	6
CCc1nnc(NC(=O)C2=CCN(S(=O)(=O)c3ccc(F)cc3)CC2)s1	-8	2	14	1	14
COc1cc2ccccc2cc1C(=O)NC(=S)Nc1cccc(C(=O)O)c1C	0	13	2	10	2
Cn1c(C(=O)NCc2cccnc2)cc2sc(Cl)cc21	3	61*	11	19	12
CCC1=NN2C(=N)/C(=C\c3ccc(SCc4ccco4)o3)C(=O)N=C2S1	3	3	33	-64	-24
Nc1ccc2nc3c(=O)n(CCc4ccccc4)c(=O)[nH]c3nc2c1	-5	-2	23	-31	-241
c1ccc(CN2CCN(Cc3c[nH]c4ccccc34)CC2)cc1	1	60*	16	-11	9
Cn1nc(-c2ccc(Cl)cc2)nc2c(=O)n(C)c(=O)nc1-2	37*	56*	-77*	-8	-121
O=c1[nH]c(=O)n([C@H]2C[C@H](O)[C@@H](CO)O2)cc1F	0	35	-99*	1	nt
Cc1ccccc1C(=O)NC(=S)Nc1ccc(Oc2ccc(Cl)cc2)cc1	2	20	7	-4	-9
CN(CC(=O)Nc1c(Cl)cccc1Cl)C(=O)Cn1[nH]c(=O)c2ccccc2c1=O	2	nt	nt	nt	0
COCCNC(=O)CCC1CCN(Cc2ccc(-c3ccccc3)cc2)CC1	-2	58*	12	7	5
Cc1cccc(C)c1NC(=S)N/N=C/c1ccc(OCCC(C)C)cc1	5	63*	40	0	0
CCOC(=O)C1=CC[C@H]2c3c(c4ccccc4n3C)C[C@H]1N2C	-1	nt	nt	nt	-3
CCOc1ccc(Br)cc1C1C(C(=O)OC)=C(N)Oc2cc(N(C)C)ccc21 (stereo unspecified)	-2	69*	29	-15	1
COc1ccccc1CN1CCCC(CNC(=O)c2cccc3ccccc23)C1 (stereo unspecified)	-6	61*	21	2	1
SMILES	PP1 counter	T cruzi repl	AI-2 QS modul	pCIP destab	UBC13 inh
Cc1cc(NC2CCCCC2)nc(NCc2ccccc2)n1	6	58*	9	10	44
CCC1Oc2ccc(C)cc2N(CC(=O)N(Cc2cccnc2)Cc2ccc(C)o2)C1=O (stereo unspecified)	-1	57*	8	-5	5
C[C@H]1O[C@@H](O[C@H]2CC[C@@]3(C)C(CC[C@]4(C)C3C=CC3=C5CC(C)(C)CC[C@]5(CO)[C@H](O)C[C@]34C)[C@]2(C)CO)[C@H](O)[C@@H](O[C@@H]2O[C@H](CO)[C@@H](O)[C@H](O)[C@H]2O)[C@H]1O (stereo partly specified)	nt	nt	nt	nt	29
CCN(CC)C(=O)c1ccc(CS(=O)(=O)Cc2ccccc2)cc1	nt	-13	24	-8	-5
CCN(CC)CCN1C(=O)Cn2c(C)c(C)c3cccc1c32	-6	69*!	-4	15	-3
CCC(=O)Nc1ccc(-c2nnc(-c3ccccc3)o2)cc1	7	57*	12	-1	2
